First the molecules themselves.
B1: tRNA (parent)
chain: GUUCCGUUGGCGUAAUGGUAACGCGUCUCCCUCCUAAGGAGAAGACUGCGGGUUCGAGUCCCGUACGGAACG

This sample holds only a part of the variants without activity.

The variants in this series derive from B1. As to the kind of experiment: yeast fitness relative to wild type (ratio to wild type); higher = fitter; tRNA-Arg(CCU), competitive growth, 37 C, YPD. An outline of the steps: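 Variants of the tRNA-Arg(CCU) gene, chemically synthesised with a 3% per-site mutation rate at 69 sites, were placed at the native genomic locus in Saccharomyces cerevisiae. The pooled strains were competed in YPD at 37°C for 24 hours in six parallel replicates. Gene amplicons from the start population and from each end population were read by 100-nucleotide paired-end sequencing. Darwinian fitness relative to wild type came from changes in genotype frequencies; genotypes needed ≥ 100 starting reads, and estimates < 0.5 were set to 0.5.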
On to G25C C31G A42G U54G, for which the yeast fitness was at most 0.5.

With C5G G48C G56A, the yeast fitness was 0.544.

As to A14G C49G A57G, the yeast fitness came to 0.557.

Turning to U3C C30U G38A G44C U54A, the yeast fitness was at most 0.5.

For C5G G56C, the yeast fitness came out at 0.662.

C4G C11G U26A A65G: the yeast fitness is at most 0.5.

Take C24G C60U G68A: the yeast fitness is 0.789.

Consider A15C G17A, for which the yeast fitness was 0.707.

On to U16G G44A, for which the yeast fitness was 0.994.

Consider A14C C34U A37G A69C, for which the yeast fitness is at most 0.5.

As to A14C A45G C49U, the yeast fitness came to 0.549.

As to C4G A20C, the yeast fitness stood at 0.8.

Regarding C4U G67A, the yeast fitness came out at 0.904.

Consider A14G C30A C34G C62U, for which the yeast fitness was at most 0.5.

As to C5G G18C C60G, the yeast fitness was at most 0.5.

On to A15C A21G G23A C27U, for which the yeast fitness was at most 0.5.

As for G48A U53C C60A, the yeast fitness was at most 0.5.

In the case of A45G G63A, the yeast fitness amounted to 0.747.

U7C C49U U54C: the yeast fitness turned out to be 0.508.

C5U U13C A20C A36G G52C: the yeast fitness is at most 0.5.

U8C G18C C33U: the yeast fitness was at most 0.5.

Turning to U35G A70U, the yeast fitness came to 0.674.

For U3A C30U G50C, the yeast fitness was at most 0.5.

As for U16C A21C C49A A57G G58A C66U G68A, the yeast fitness is at most 0.5.

For U3C C24G G50C G68C, the yeast fitness is at most 0.5.

For the variant C34U U64A, the yeast fitness was determined as 0.597.

For the variant A21C U64G A69G, the yeast fitness was 0.504.

Consider U16G A20C G25A A43U G50A C55U, for which the yeast fitness is at most 0.5.

As for U3C A14C A20C, the yeast fitness was at most 0.5.

Take C4U C61G C66U A69U: the yeast fitness is at most 0.5.

Turning to A15G A69G, the yeast fitness was 1.05.

With U2A C5U C24U U54C G58A, the yeast fitness came to 0.569.

With C5G A36U G52C G67U A69U, the yeast fitness is at most 0.5.

For C4G A20U C60G C62G, the yeast fitness was 0.584.

G9C C46U A57C: the yeast fitness came to 0.662.

Take C22U C24U C33G C55G: the yeast fitness was at most 0.5.

Turning to U8G C24A U35G C46G U53C U54G, the yeast fitness is at most 0.5.

With C27U A36U G44A, the yeast fitness was at most 0.5.

Take C4A G6A C29G A57G: the yeast fitness amounted to 0.535.

On to A40G G50C, for which the yeast fitness came out at 0.649.

Take C30G C55A A65U: the yeast fitness was found to be 0.552.

As for C31A U47C, the yeast fitness is 0.767.

Consider U2C U19C A45C C55U, for which the yeast fitness is at most 0.5.

For G10C C24G C49U C66U, the yeast fitness is at most 0.5.

As for U7G, the yeast fitness was 0.983.

Consider G10A C11U U35A C61U, for which the yeast fitness was at most 0.5.

Consider U13A A15C C33G G52A, for which the yeast fitness is at most 0.5.

On to C4G C34G A42U C61U C66U, for which the yeast fitness was at most 0.5.

As to C5U U35C A36U G38A C46A U54C, the yeast fitness worked out at 0.556.

In the case of U64C G67C, the yeast fitness was determined as 0.938.

Turning to C29G C30G C34G C60A G67C, the yeast fitness was at most 0.5.

Take U7A A20G C22A A40G G41C: the yeast fitness was at most 0.5.

Take G12C U54G: the yeast fitness came to 0.657.

As to G6C C61G, the yeast fitness was 0.675.

Take A15U G25C C61G: the yeast fitness is at most 0.5.

Regarding G6A C31G C49A G68C, the yeast fitness is 0.536.

For G9A C46U C66U, the yeast fitness stood at 1.04.

Consider U32C C34G G41C, for which the yeast fitness is at most 0.5.

In the case of C30U A57C, the yeast fitness came out at 0.586.

Turning to C5G G17A G18A A57C, the yeast fitness was determined as 0.554.

Take U26A G44C: the yeast fitness worked out at 0.886.

As to G48C U59A, the yeast fitness is 0.785.

As to U3A C4A U16A C30G U53C G67A, the yeast fitness is 0.604.

Regarding A15G G41A C49A C66A, the yeast fitness is 0.53.

On to A37U A43C U47C C60G, for which the yeast fitness is at most 0.5.

On to C4A U32C C66U, for which the yeast fitness came out at 0.707.

In the case of U8A C46A, the yeast fitness came to 0.657.

As to U16A G18C A20G C22U A65C, the yeast fitness is at most 0.5.

With U7C C29G G58C G67C, the yeast fitness is at most 0.5.

For the variant C11G U32A G68A, the yeast fitness stood at 0.746.

For U8C U35A, the yeast fitness turned out to be 0.6.

For the variant C30G C33U G58C U64A C66U, the yeast fitness is at most 0.5.

On to C30G U32G C55G, for which the yeast fitness was at most 0.5.

Consider G12C A20U C24U G51A G68C, for which the yeast fitness is at most 0.5.

On to A42C C46U, for which the yeast fitness stood at 0.969.

As for C11G G23C A36U G44C, the yeast fitness was 0.748.

With A40C U47A, the yeast fitness was 0.636.

In the case of C11U A40G A43C G56A, the yeast fitness was 0.578.

In the case of G9A C33U C49G, the yeast fitness was at most 0.5.

As for U2C C30U, the yeast fitness stood at 0.967.

Regarding G17C G48U, the yeast fitness was at most 0.5.

On to U47G C49U, for which the yeast fitness was found to be 0.682.

On to G6A C31G A43C C49A U54C C60G, for which the yeast fitness is at most 0.5.

U2C G10A C30U: the yeast fitness amounted to 0.629.

As for G39A C66A, the yeast fitness was 0.698.

Take A20U C24G A70G: the yeast fitness is at most 0.5.

Consider A14C C27G C46G A57G A65G, for which the yeast fitness was at most 0.5.

As to G23C C29A G44A, the yeast fitness was 0.608.

As to A15C C29G G44C A45U U47A A70C, the yeast fitness is at most 0.5.

A15U G68A: the yeast fitness was determined as 0.62.

In the case of G10A G38C C46A C62G C66U, the yeast fitness was at most 0.5.

Regarding A37U G51C A57C, the yeast fitness came to 0.552.

For C5G U26G, the yeast fitness came to 0.625.

For the variant G38C G68A A70U, the yeast fitness was at most 0.5.

As for U16C U47C U64G, the yeast fitness was at most 0.5.

With U8A C11U G25A C33A A40U C61A C62U, the yeast fitness was at most 0.5.

Turning to G23C C30A C46A, the yeast fitness is at most 0.5.

Turning to U35A U47C C49U C62A A69G, the yeast fitness was determined as 0.718.

A20U A69C: the yeast fitness was found to be 0.979.

With C4U G51C U59G, the yeast fitness came to 0.557.

As to U16C C55A G67A A70G, the yeast fitness was at most 0.5.

For the variant A20U A45U C62A A70C, the yeast fitness was found to be 0.505.

For the variant U54C A69U, the yeast fitness was determined as 0.986.

Take U7A C49A G56A: the yeast fitness was found to be 0.594.

With A42G G67A G68A, the yeast fitness was at most 0.5.

Turning to C24A C31U C55A C60A, the yeast fitness is at most 0.5.

Turning to G6A C34U A65C, the yeast fitness was 0.54.

With U3G C31U C49U G50A, the yeast fitness is at most 0.5.

As to A15U C22G A69U, the yeast fitness turned out to be 0.608.

As to G18A G51A, the yeast fitness was 0.625.

Regarding A15G C30G G68A, the yeast fitness was at most 0.5.

Turning to C5G U7G U13A C30A A43C U53C, the yeast fitness stood at 0.876.

With C62A A65U C66U, the yeast fitness is at most 0.5.

For the variant C60A C61U, the yeast fitness turned out to be 0.599.

On to U16C U59A G67C, for which the yeast fitness was found to be 0.675.

Take U32A G41A C61A: the yeast fitness was at most 0.5.

C27G A43C C62U: the yeast fitness amounted to 0.599.

On to C5G C22U G50U, for which the yeast fitness is 0.563.

On to A40U G48C G63A, for which the yeast fitness turned out to be 0.602.

Turning to U2C A14U C61G A70G, the yeast fitness is at most 0.5.

With C22U G39C, the yeast fitness was determined as 0.731.

With A20G A37U C46A, the yeast fitness was at most 0.5.

On to C27U C34G, for which the yeast fitness was 0.698.

Regarding C24G C31U A37G G50C A57U, the yeast fitness was found to be 0.648.

For G12A U19G U35C A40U A42G, the yeast fitness is at most 0.5.

In the case of U54C A57G C60G, the yeast fitness was 0.787.

Turning to U28C C66U, the yeast fitness amounted to 0.907.

As for G10A C31U C34A A40G A65U, the yeast fitness is at most 0.5.

Regarding C22A G41A G50A, the yeast fitness is at most 0.5.

As to C11U U59A G67A, the yeast fitness amounted to 0.542.

With G6C C11G A14U C22U G44A C55A, the yeast fitness was at most 0.5.

Turning to G6A U8C G17A G25A C55A, the yeast fitness was at most 0.5.

As for U8C A15G G25A C49U A65U, the yeast fitness is at most 0.5.

Consider A14G U19G, for which the yeast fitness came to 0.856.

A14G G18A U26A: the yeast fitness is at most 0.5.

For the variant C4U A20C, the yeast fitness was determined as 1.03.

In the case of C24G G50C G68C, the yeast fitness worked out at 0.629.

As to C24G A37C G67A, the yeast fitness is at most 0.5.

In the case of U3A G52C, the yeast fitness turned out to be 0.645.

Consider C22G U35C G50C, for which the yeast fitness was at most 0.5.

For U2G C34G C46U G48C U54G, the yeast fitness is 0.709.

Regarding U2C C11U A21C U26C C34A A45U C46A G50A U54C C55G, the yeast fitness is at most 0.5.

On to U54A A70U, for which the yeast fitness worked out at 0.768.

Turning to C29G A42U, the yeast fitness was 0.712.

As to U3C C11U C46U, the yeast fitness worked out at 1.1.

As to C29G C66U, the yeast fitness is 0.648.

A21G G48C A57G G63A: the yeast fitness is at most 0.5.

Regarding C30G C49U, the yeast fitness is 0.643.

As to A37U A42C C55U A69U, the yeast fitness was at most 0.5.

With A14U U26A A42G U59G C60U, the yeast fitness is at most 0.5.

For C22A A42C, the yeast fitness stood at 0.635.

Regarding U3A G12C U13C A69C, the yeast fitness turned out to be 0.732.

As to A20G C24G C60G C62U, the yeast fitness came to 0.562.

In the case of C11U C24A C31U C33U A37U G48A G67A, the yeast fitness was at most 0.5.

In the case of G10C U16G C31A U32G C55U, the yeast fitness is at most 0.5.

For the variant C4U U7G A37G, the yeast fitness amounted to 0.536.

Take G10A A21C A57U: the yeast fitness was at most 0.5.

Consider U32C A43G G52A C61G, for which the yeast fitness amounted to 0.532.

Turning to U13A C27U G56A, the yeast fitness stood at 0.97.

With G23C A37C C46G C66U, the yeast fitness was at most 0.5.

As for G25C U35A, the yeast fitness amounted to 0.604.

G6C G38C: the yeast fitness was found to be 0.693.

As for C11A U19C U26C A40U G44C C46U U64G, the yeast fitness was found to be 0.514.

As to C30A A42G G44A, the yeast fitness came to 0.704.

Regarding U3C A15U C34U A43G U54C, the yeast fitness is at most 0.5.

Turning to A14C U26A C34U C55G G68A, the yeast fitness was at most 0.5.

Regarding C11U U32G U59C, the yeast fitness was at most 0.5.

Source of the values: the RNAGym collection of RNA variant scans (doi:10.1126/science.aae0568).
